Data set [1] in a line: Plasma concentration in cynomolgus monkey at 50 mg/kg, po measured at 2 hrs of administration. The class given is ADME, organism-based, Macaca fascicularis. The essentials:
(§1)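 Cynomolgus monkeys received 50 mg/kg orally as a suspension in 0.5% methylcellulose. Plasma concentrations were measured at 2, 4 and 8 h post-dose, and each animal was reported individually.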

A short description of data set [2]: Cmax in cynomolgus monkey at 1 mg/kg, po administered as cassette dose by LC-MS/MS analysis. The format is ADME, organism-based, Macaca fascicularis. On the set-up: route oral, dose 1 mg/kg. The note with it: in vivo. The essentials: (§2)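 Cassette oral dosing, 1.0 mg/kg as a suspension in 0.5% methylcellulose, to fed cynomolgus monkeys. Plasma was obtained from blood, deproteinized with ice-cold acetonitrile containing internal standard, and measured by LC/MS/MS against a calibration curve using analyte/IS peak-area ratios. Values are means of three determinations.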

The nature of data set [3]: Half-life in cynomolgus monkey at 1 mg/kg, po administered as cassette dose by LC-MS/MS analysis. The format is ADME, organism-based, Macaca fascicularis. The conditions noted are these: in vivo. The essentials:
as §2

The nature of data set [4]: Induction of chemR23 internalization on pDCs of cynomolgus monkey assessed as chemR23 expression relative to pre-dose at 50 mg/kg, po measured at 4 hrs of administration by flow cytometric analysis.
A short description of data set [5]: AUC (0 to infinity) in cynomolgus monkey at 1 mg/kg, po administered as cassette dose by LC-MS/MS analysis. The class given is ADME, organism-based, Macaca fascicularis. On the set-up: time infinity, route oral, dose 1 mg/kg. The conditions noted are these: in vivo. The essentials: as §2
Data set [6] is described as follows: Cmax in cynomolgus monkey at 10 mg/kg, po by LC-MS/MS analysis. The note with it: in vivo. The class given is ADME, organism-based, Macaca fascicularis. The arrangement: route oral, dose 10 mg/kg. In short, it runs like this: (§3)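 Single-compound oral dosing, 10 mg/kg as a suspension in 0.5% methylcellulose, to fed cynomolgus monkeys. Plasma was deproteinized with ice-cold acetonitrile plus internal standard and quantified by LC/MS/MS from analyte/IS peak-area ratios on a calibration curve. Values are means of three determinations.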

Data set [7] is described as follows: Plasma concentration in cynomolgus monkey at 50 mg/kg, po measured at 8 hrs of administration. The class given is ADME, organism-based, Macaca fascicularis. The essentials:
as §1

Data set [8] in a line: Induction of chemR23 internalization on pDCs of cynomolgus monkey assessed as internalization rate at 50 mg/kg, po measured after 4 hrs of administration by flow cytometric analysis relative to control. The class given is functional, Macaca fascicularis. The essentials:
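Cynomolgus monkeys received 50 mg/kg orally as a suspension in 0.5% methylcellulose. Blood was drawn before dosing and at 2, 4 and 8 h. pDCs (HLA-DR+CD123+) were stained for ChemR23 and read by flow cytometry as GeoMFI. Internalization was expressed as expression at each time relative to pre-dose. Each animal was reported individually.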

Data set [9] is described as follows: AUC (0 to infinity) in cynomolgus monkey at 10 mg/kg, po by LC-MS/MS analysis. The note with it: in vivo. The format is ADME, organism-based, Macaca fascicularis. The arrangement: time infinity, route oral, dose 10 mg/kg. The essentials:
as §3

The species entered for data set [10] is Macaca fascicularis. Nature of the data set: Induction of chemR23 internalization in whole blood of cynomolgus monkey assessed as internalization rate at 100 uM by flow cytometric analysis relative to control. The format is tissue-based.
The species entered for data set [11] is Macaca fascicularis. In words: Induction of chemR23 internalization in whole blood of cynomolgus monkey assessed as internalization rate at 30 uM by flow cytometric analysis relative to control. The class given is tissue-based.
The nature of data set [12]: Drug concentration in cynomolgus monkey at 10 mg/kg, po by LC-MS/MS analysis measured upto 8 hrs. The class given is ADME, organism-based, Macaca fascicularis. The note with it: in vivo, read-out: Ct. In short, it runs like this:
as §3

Data set [13] is described as follows: Ratio of fraction unbound in cynomolgus monkey plasma at 10 mg/kg to IC50 of inhibition of chemR23 in human CAL1 cells. The conditions noted are these: in vivo. The format is organism-based.
Data set [14] in a line: Fraction unbound in cynomolgus monkey plasma at 1 mg/kg, po administered as cassette dose incubated for 16 to 24 hrs by equilibrium dialysis based LC-MS analysis. The format is ADME, organism-based, Macaca fascicularis. The conditions noted are these: in vivo, time 16-24 hrs. The essentials: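 Monkey plasma diluted with PBS and spiked with compound at 1 µM (final DMSO 0.05% v/v) was equilibrium-dialysed against PBS (membrane MWCO 12000–14000) for 16–24 h at 37 °C in a CO2 incubator. Both sides were deproteinized with acetonitrile containing IS and analysed by LC-MS/MS. Undiluted fu,p was calculated from the diluted value using the dilution factor.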

The nature of data set [15]: Half-life in cynomolgus monkey at 10 mg/kg, po by LC-MS/MS analysis. The class given is ADME, organism-based, Macaca fascicularis. The note with it: in vivo. The essentials: as §3
Data set [16] concerns the target T1, Chemerin-like receptor 1 (Homo sapiens, UniProt Q99788).
T1 sequence (Q99788 whole entry): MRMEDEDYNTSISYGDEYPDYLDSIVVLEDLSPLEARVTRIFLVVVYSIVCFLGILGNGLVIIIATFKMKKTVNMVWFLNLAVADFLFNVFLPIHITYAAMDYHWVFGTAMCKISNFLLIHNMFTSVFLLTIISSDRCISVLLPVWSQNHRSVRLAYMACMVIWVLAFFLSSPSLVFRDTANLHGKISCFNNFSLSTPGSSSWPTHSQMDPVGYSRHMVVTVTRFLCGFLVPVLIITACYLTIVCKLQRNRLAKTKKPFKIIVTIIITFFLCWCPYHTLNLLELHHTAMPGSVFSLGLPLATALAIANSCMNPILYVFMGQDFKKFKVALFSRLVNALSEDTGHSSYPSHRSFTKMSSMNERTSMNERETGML
In words: Inhibition of chemR23 in human CAL1 cells assessed as inhibition of chemerin-induced intracellular calcium ion concentration preincubated for 45 mins followed by human chemerin addition by FDSS6000 analysis. The class given is functional, cell-based.

A short description of data set [17]: MRT in cynomolgus monkey at 10 mg/kg, po by LC-MS/MS. The class given is ADME, organism-based, Macaca fascicularis. The note with it: in vivo. In short, it runs like this:
as §3

Data set [18] can be described thus: Oral bioavailability in cynomolgus monkey at 1 mg/kg and 0.1 mg/kg, iv administered as cassette dose by LC-MS/MS analysis. The class given is ADME, organism-based, Macaca fascicularis. The note with it: in vivo. In short, it runs like this: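 Plasma was deproteinized with ice-cold acetonitrile containing internal standard and quantified by LC/MS/MS against a calibration curve from analyte/IS peak-area ratios. Values are means of three determinations.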

Data set [19] can be described thus: Plasma concentration in cynomolgus monkey at 50 mg/kg, po measured at 4 hrs of administration. The format is ADME, organism-based, Macaca fascicularis. In short, it runs like this: as §1
Data set [20] can be described thus: Induction of chemR23 internalization on pDCs of cynomolgus monkey assessed as chemR23 expression relative to pre-dose at 50 mg/kg, po measured at 8 hrs of administration by flow cytometric analysis.
The nature of data set [21]: Induction of chemR23 internalization on pDCs of cynomolgus monkey assessed as chemR23 expression relative to pre-dose at 50 mg/kg, po measured at 2 hrs of administration by flow cytometric analysis.

pIC50: −log10 of the molar value.

Here are results for 1 compound from ChEMBL document CHEMBL4725330, “The design, synthesis and evaluation of 2-aminobenzoxazole analogues as potent and orally efficacious ChemR23 inhibitors” (Bioorg Med Chem, 2020).

In data set [1], `Cc1ccc(-c2nc(=O)o[nH]2)c(-c2ccc([C@@H](C)N(CC3CC3)c3nc4c(C(=O)O)cccc4o3)cc2)c1` displayed a concentration at 2 h of 178 µM. For the same compound, the Cmax amounted to 1490 ng/mL in data set [2] and 6950 ng/mL in data set [6]. In addition, the half-life in data set [3] was 2.8 h; in [15] it was 1 h. Moreover, the ChemR23 expression in data set [4] came to 10%; in data set [20] it was 44%; in data set [21] it was 30%. Besides, the AUC(0-inf) in [5] stood at 4830 ng·h/mL; in [9], 22200 ng·h/mL. The concentration at 8 h was found to be 30.4 µM in data set [7] and 206 ng/mL in [12]. The figures for the Activity in [8], in [10] and in data set [11] were 74%, 82% and 53%, respectively. In addition, the Ratio in data set [13] was found to be 1. Besides, the Fu in data set [14] is 0.023 fraction (unitless). Moreover, in data set [16], the pIC50 is 8.49. In addition, the MRT in [17] was 2.9 h. In data set [18], this compound displayed a bioavailability of 58%. In addition, the concentration at 4 h in data set [19] turned out to be 204 µM.
